Tests used:
Type in all cases: functional
[1] = tested on: MCF7; assay: Growth inhibition of human MCF7 cells at 10 uM after 48 hrs by SRB assay; conditions: MCF7, 48 h, read-out: GI
In short: (§1)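 NCI-60 primary one-dose screen run at the US NCI, with human tumour lines from nine cancer types. Compound added once at 10^-5 M, followed by 48 h incubation. End point was sulforhodamine B protein staining read spectrophotometrically. Result given as percent growth of treated cells against untreated controls, reported as % growth inhibition.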

[2] = tested on: HOP-62; assay: Growth inhibition of human HOP62 cells at 10 uM after 48 hrs by SRB assay; conditions: HOP-62, 48 h, read-out: GI; in short: as §1
[3] = tested on: 786-0; assay: Growth inhibition of human 786-0 cells at 10 uM after 48 hrs by SRB assay; conditions: 786-0, 48 h, read-out: GI
In short: (§2)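 NCI primary one-dose screen. A single concentration of 10^-5 M was added to the cell culture, followed by 48 h incubation and an SRB protein-dye endpoint read spectrophotometrically. Results are growth percentage relative to untreated control cells, reported as % growth inhibition.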

[4] = tested on: A498; assay: Growth inhibition of human A498 cells at 10 uM after 48 hrs by SRB assay; conditions: A498, 48 h, read-out: GI; in short: as §2
[5] = tested on: K562; assay: Growth inhibition of human K562 cells at 10 uM after 48 hrs by SRB assay; conditions: K562, 48 h, read-out: GI; in short: as §1
[6] = tested on: NCI-H522; assay: Growth inhibition of human NCI-H522 cells at 10 uM after 48 hrs by SRB assay; conditions: NCI-H522, 48 h, read-out: GI; in short: as §1
[7] = Growth inhibition of human NCI-ADR-RES cells at 10 uM after 48 hrs by SRB assay; conditions: read-out: GI; in short: as §1
[8] = Growth inhibition of human MOLT4 cells at 10 uM after 48 hrs by SRB assay; conditions: MOLT-4, 48 h, read-out: GI; in short: as §1
[9] = tested on: NCI-H23; assay: Growth inhibition of human NCI-H23 cells at 10 uM after 48 hrs by SRB assay; conditions: NCI-H23, 48 h, read-out: GI; in short: as §1
[10] = Growth inhibition of human UO31 cells at 10 uM after 48 hrs by SRB assay; conditions: UO-31, 48 h, read-out: GI; in short: as §1
[11] = tested on: SR; assay: Growth inhibition of human SR cells at 10 uM after 48 hrs by SRB assay; conditions: read-out: GI; in short: as §1
[12] = tested on: SNB-75; assay: Growth inhibition of human SNB75 cells at 10 uM after 48 hrs by SRB assay; conditions: SNB-75, 48 h, read-out: GI; in short: as §1
[13] = tested on: HCT-116; assay: Growth inhibition of human HCT116 cells at 10 uM after 48 hrs by SRB assay; conditions: HCT-116, 48 h, read-out: GI; in short: as §1
[14] = tested on: SF-268; assay: Growth inhibition of human SF268 cells at 10 uM after 48 hrs by SRB assay; conditions: SF-268, 48 h, read-out: GI; in short: as §1
[15] = tested on: SK-OV-3; assay: Growth inhibition of human SKOV3 cells at 10 uM after 48 hrs by SRB assay; conditions: SK-OV-3, 48 h, read-out: GI; in short: as §1
[16] = Growth inhibition of human BT549 cells at 10 uM after 48 hrs by SRB assay; conditions: BT-549, 48 h, read-out: GI; in short: as §2
[17] = tested on: SNB-19; assay: Growth inhibition of human SNB19 cells at 10 uM after 48 hrs by SRB assay; conditions: SNB-19, 48 h, read-out: GI; in short: as §1
[18] = tested on: RPMI-8226; assay: Growth inhibition of human RPMI8226 cells at 10 uM after 48 hrs by SRB assay; conditions: RPMI-8226, 48 h, read-out: GI; in short: as §1
[19] = tested on: TK-10; assay: Growth inhibition of human TK10 cells at 10 uM after 48 hrs by SRB assay; conditions: TK-10, 48 h, read-out: GI; in short: as §1
[20] = tested on: SN12C; assay: Growth inhibition of human SN12C cells at 10 uM after 48 hrs by SRB assay; conditions: read-out: GI; in short: as §1
[21] = tested on: CAKI-1; assay: Growth inhibition of human CAKI-1 cells at 10 uM after 48 hrs by SRB assay; conditions: CAKI-1, 48 h, read-out: GI; in short: as §2
[22] = tested on: SW-620; assay: Growth inhibition of human SW620 cells at 10 uM after 48 hrs by SRB assay; conditions: SW-620, 48 h, read-out: GI; in short: as §1
[23] = tested on: COLO 205; assay: Growth inhibition of human COLO205 cells at 10 uM after 48 hrs by SRB assay; conditions: COLO 205, 48 h, read-out: GI; in short: as §2
[24] = Growth inhibition of human HCT15 cells at 10 uM after 48 hrs by SRB assay; conditions: HCT-15, 48 h, read-out: GI; in short: as §1
[25] = Growth inhibition of human SF539 cells at 10 uM after 48 hrs by SRB assay; conditions: SF-539, 48 h, read-out: GI; in short: as §1
[26] = tested on: HT-29; assay: Growth inhibition of human HT-29 cells at 10 uM after 48 hrs by SRB assay; conditions: HT-29, 48 h, read-out: GI; in short: as §1
[27] = tested on: M14; assay: Growth inhibition of human M14 cells at 10 uM after 48 hrs by SRB assay; conditions: M14, 48 h, read-out: GI; in short: as §1
[28] = tested on: U-251; assay: Growth inhibition of human U251 cells at 10 uM after 48 hrs by SRB assay; conditions: U-251, 48 h, read-out: GI; in short: as §1
[29] = Growth inhibition of human HOP92 cells at 10 uM after 48 hrs by SRB assay; conditions: HOP-92, 48 h, read-out: GI; in short: as §1
[30] = tested on: NCI-H460; assay: Growth inhibition of human NCI-H460 cells at 10 uM after 48 hrs by SRB assay; conditions: NCI-H460, 48 h, read-out: GI; in short: as §1
[31] = Growth inhibition of human LOXIMVI cells at 10 uM after 48 hrs by SRB assay; conditions: LOX IMVI, read-out: GI; in short: as §1
[32] = Growth inhibition of human OVCAR8 cells at 10 uM after 48 hrs by SRB assay; conditions: OVCAR-8, 48 h, read-out: GI; in short: as §1
[33] = tested on: HL-60(TB); assay: Growth inhibition of human HL-60(TB) cells at 10 uM after 48 hrs by SRB assay; conditions: HL-60, 48 h, read-out: GI
In short: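 NCI 60-cell-line primary screen: compound added at single concentration 10^-5 M, cultures incubated 48 h; end point by sulforhodamine B protein staining read spectrophotometrically; result given as growth percentage of treated versus untreated control cells, reported as % growth inhibition.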

[34] = tested on: MDA-MB-468; assay: Growth inhibition of human MDA-MB-468 cells assessed as cell growth at 10 uM after 48 hrs by SRB assay; conditions: MDA-MB-468, 48 h, read-out: GI; in short: as §1
[35] = Growth inhibition of human UACC257 cells at 10 uM after 48 hrs by SRB assay; conditions: UACC-257, 48 h, read-out: GI; in short: as §1
[36] = tested on: SK-MEL-28; assay: Growth inhibition of human SK-MEL-28 cells at 10 uM after 48 hrs by SRB assay; conditions: SK-MEL-28, 48 h, read-out: GI; in short: as §1
[37] = Growth inhibition of human HCC2998 cells at 10 uM after 48 hrs by SRB assay; conditions: HCC 2998, 48 h, read-out: GI; in short: as §1

Cc1ccc(-c2nc3ccc(Cl)cc3c3nnc(S)n23)cc1
inhibition of growth at 10 µM [1]: < 10%
inhibition of growth at 10 µM [2]: < 10%
inhibition of growth at 10 µM [3]: < 10%
inhibition of growth at 10 µM [4]: 19%
inhibition of growth at 10 µM [5]: 11%
inhibition of growth at 10 µM [6]: < 10%
inhibition of growth at 10 µM [7]: < 10%
inhibition of growth at 10 µM [8]: 13%
inhibition of growth at 10 µM [9]: < 10%
inhibition of growth at 10 µM [10]: < 10%
inhibition of growth at 10 µM [11]: < 10%
inhibition of growth at 10 µM [12]: < 10%
inhibition of growth at 10 µM [13]: < 10%
inhibition of growth at 10 µM [14]: < 10%
inhibition of growth at 10 µM [15]: < 10%
inhibition of growth at 10 µM [16]: < 10%
inhibition of growth at 10 µM [17]: < 10%
inhibition of growth at 10 µM [18]: < 10%
inhibition of growth at 10 µM [19]: 19%
inhibition of growth at 10 µM [20]: < 10%
inhibition of growth at 10 µM [21]: 15%
inhibition of growth at 10 µM [22]: < 10%
inhibition of growth at 10 µM [23]: < 10%
inhibition of growth at 10 µM [24]: < 10%
inhibition of growth at 10 µM [25]: < 10%
inhibition of growth at 10 µM [26]: < 10%
inhibition of growth at 10 µM [27]: < 10%
inhibition of growth at 10 µM [28]: < 10%
inhibition of growth at 10 µM [29]: < 10%
inhibition of growth at 10 µM [30]: < 10%
inhibition of growth at 10 µM [31]: < 10%
inhibition of growth at 10 µM [32]: < 10%
inhibition of growth at 10 µM [33]: < 10%
inhibition of growth at 10 µM [34]: < 10%
inhibition of growth at 10 µM [35]: 33%
inhibition of growth at 10 µM [36]: < 10%
inhibition of growth at 10 µM [37]: < 10%

— ChEMBL document CHEMBL3259728, “Design, synthesis and biological evaluation of some novel substituted quinazolines as antitumor agents” (2014)
